# Published values from different studies.
# CNR2: Cannabinoid receptor 2 (CNR2, Homo sapiens, UniProt P34972)
# Ribonuclease H1: Ribonuclease H1 (Homo sapiens, UniProt O60930)
# F10: Coagulation factor X (F10, Homo sapiens, UniProt P00742)
Compound,target,read-out,mode,method,setting,quantity,value
c1cncc([C@@H]2CCCN2)c1,"Neuronal acetylcholine receptor; alpha2/beta2 (Rattus norvegicus, UniProt P12389+P12390)",cell-free assay,,radioligand,,Ki,87.1 nM
CCCC[C@H](NC(C)=O)C(=O)N[C@H]1CC(=O)NCCCC[C@@H](C(=O)N2CCC[C@@H]2C(=O)N[C@@H](C(=O)N2CCC[C@@H]2C(N)=O)C(C)C)NC(=O)[C@H](Cc2c[nH]c3ccccc23)NC(=O)[C@H](CCCNC(=N)N)NC(=O)[C@@H](Cc2ccccc2)NC(=O)[C@@H]2CCCN2C1=O,"Melanocortin receptor 5 (MC5R, Homo sapiens, UniProt P33032)",cAMP,agonist,,,EC50,0.391 nM
CCCCC/C=C\[C@H](C)/C=C\C/C=C\Cc1ccccc1CCCC(=O)OC(CO)CO,CNR2,β-arrestin recruitment,agonist,,,EC50,4180 nM
Cc1ccc(NC(=O)c2c(Nc3ccccc3)[nH]c(=O)n(O)c2=O)cc1,Ribonuclease H1,enzyme activity,inhibitor,,,IC50,> 10000 nM
CCCCCn1nc(C(=O)NC(C)(C)c2cccc(C(N)=O)c2)c2ccccc21,CNR2,ligand displacement,,radioligand,cell membranes,Ki,250 nM
CCCCC/C=C\[C@H](C)/C=C\C/C=C\Cc1ccccc1CCCC(=O)N[C@H](C)CO,CNR2,cAMP,agonist,,,EC50,751 nM
CC(C)(NC(=O)c1nn(Cc2ccc(C#N)cc2)c2ccccc12)c1cccc(C(N)=O)c1,CNR2,ligand displacement,,radioligand,cell membranes,Ki,290 nM
C[C@H](NC(=O)[C@H](CCC(N)=O)NC(=O)CCCCNC(=N)N)C(=O)N[C@@H](CCCNC(=N)N)C(=O)c1nc2ccccc2s1,F10,cell-free assay,,,,Ki,85 nM
CCCCC/C=C\C/C=C\C/C=C\Cc1ccccc1CCCC(=O)N[C@H](C)CO,CNR2,β-arrestin recruitment,agonist,,,EC50,14.7 nM
O=[N+]([O-])c1ccc(O)c([N+](=O)[O-])c1,"Casein kinase I isoform alpha (CSNK1A1, Homo sapiens, UniProt P48729)",binding,,SPR,,Kd,> 50000 nM
CC(C)(NC(=O)c1nn(CC2CCCC2)c2ccccc12)c1cccc(C(N)=O)c1,CNR2,ligand displacement,,radioligand,cell membranes,Ki,110 nM
CCCCCc1ccccc1C/C=C\C/C=C\C/C=C\CCCC(=O)N[C@H](C)CO,CNR2,β-arrestin recruitment,agonist,,,EC50,436 nM
CC[C@H](C)[C@@H](C(=O)N1CCC[C@H]1c1nccs1)N(C)C(=O)[C@H](CC(C)C)N(C)C(=O)[C@H](Cc1ccc(OC)cc1)N(C)C(=O)/C=C(\C)OC,CNR2,ligand displacement,,radioligand,,IC50,6100 nM
CC(C)(C#N)CCCn1nc(C(=O)NC(C)(C)c2cccc(C(N)=O)c2)c2ccccc21,CNR2,ligand displacement,,radioligand,cell membranes,Ki,130 nM
COc1cc2c(cc1OC)CN(CCc1ccc(NC(=O)c3cccc4c(=O)c5cccc(OC)c5[nH]c34)cc1)CC2,"D(1B) dopamine receptor (DRD5, Homo sapiens, UniProt P21918)",cell-free assay,,,,Ki,> 10000 nM
O=C1Cc2cc(-c3ccco3)ccc2C(=O)N1O,Ribonuclease H1,enzyme activity,inhibitor,,,IC50,2390 nM
CS(=O)(=O)N[C@@H](CCC(N)=O)C(=O)N[C@@H](Cc1ccccc1)C(=O)N[C@@H](CCCNC(=N)N)C(=O)c1nc2ccccc2s1,F10,cell-free assay,,,,Ki,16 nM
